Test results published in ChEMBL document CHEMBL4033790, “Design and Synthesis of Novel Deuterated Ligands Functionally Selective for the γ-Aminobutyric Acid Type A Receptor (GABAAR) α6 Subtype with Improved Metabolic Stability and Enhanced Bioavailability” (J Med Chem, 2018).
Converted amounts (≈) assume the structure as drawn. The source made the active and inactive calls. The calls are words filed in the database; no cut-off is given here.

Assays:
[1] = target: Voltage-gated inwardly rectifying potassium channel KCNH2 (Homo sapiens, UniProt Q12809); assay: Displacement of [3H]-dofetilide from human ERG expressed in HEK cell membranes at >10 uM after 60 to 90 mins by scintillation counting
Sequence of Voltage-gated inwardly rectifying potassium channel KCNH2 (Q12809 whole entry): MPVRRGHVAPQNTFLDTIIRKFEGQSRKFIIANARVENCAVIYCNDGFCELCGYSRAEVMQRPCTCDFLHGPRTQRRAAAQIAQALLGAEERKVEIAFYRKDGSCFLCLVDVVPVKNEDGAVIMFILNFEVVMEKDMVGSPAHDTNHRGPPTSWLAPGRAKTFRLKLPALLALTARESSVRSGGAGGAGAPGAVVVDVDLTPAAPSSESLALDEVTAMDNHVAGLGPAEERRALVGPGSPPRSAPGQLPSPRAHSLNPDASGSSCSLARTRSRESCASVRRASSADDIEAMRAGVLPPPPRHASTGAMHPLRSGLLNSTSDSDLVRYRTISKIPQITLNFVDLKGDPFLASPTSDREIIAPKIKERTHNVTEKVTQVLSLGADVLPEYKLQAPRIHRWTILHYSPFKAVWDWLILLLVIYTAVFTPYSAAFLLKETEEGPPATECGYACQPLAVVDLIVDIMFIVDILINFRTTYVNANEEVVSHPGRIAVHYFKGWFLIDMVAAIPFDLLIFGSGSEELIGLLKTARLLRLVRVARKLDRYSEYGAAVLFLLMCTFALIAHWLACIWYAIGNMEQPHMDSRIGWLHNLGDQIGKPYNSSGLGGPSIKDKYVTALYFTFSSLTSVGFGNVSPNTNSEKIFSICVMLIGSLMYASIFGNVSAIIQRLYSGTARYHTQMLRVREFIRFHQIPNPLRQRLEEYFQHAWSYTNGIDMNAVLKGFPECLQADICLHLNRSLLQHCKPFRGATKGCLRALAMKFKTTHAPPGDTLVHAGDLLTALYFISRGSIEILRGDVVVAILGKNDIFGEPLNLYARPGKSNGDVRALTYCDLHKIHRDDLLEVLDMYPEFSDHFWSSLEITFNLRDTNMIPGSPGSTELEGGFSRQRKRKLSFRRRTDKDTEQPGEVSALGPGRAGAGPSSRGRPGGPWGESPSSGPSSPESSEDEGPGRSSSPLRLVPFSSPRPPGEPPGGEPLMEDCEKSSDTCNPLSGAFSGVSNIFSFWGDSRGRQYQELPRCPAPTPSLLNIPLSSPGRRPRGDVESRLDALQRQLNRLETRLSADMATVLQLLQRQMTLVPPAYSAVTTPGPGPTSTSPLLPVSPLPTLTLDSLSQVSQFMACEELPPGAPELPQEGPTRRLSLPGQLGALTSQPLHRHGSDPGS

[2] = Metabolic stability in mouse liver microsomes assessed as parent compound remaining at 10 uM after 60 mins by LC-MS analysis; type: ADME, microsome; settings: read-out: Stability
Outline: (§1)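 The 60 min samples of the microsomal incubation (10 μM compound, human or mouse liver microsomes at 0.5 mg/mL, NADPH regenerating system, 37 °C) were analysed by LC-MS. Detection used SIM mode with dual ESI/APCI ionization, calibrated to the retention times and masses of the parent and its O-demethylated metabolites. Peak intensities were measured.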

[3] = Metabolic stability in human liver microsomes assessed as parent compound remaining at 10 uM after 60 mins by LC-MS analysis; type: ADME, microsome; settings: read-out: Stability; outline: as §1
HepG2 = assay: Cytotoxicity against human HepG2 cells assessed as reduction in cell viability up to 400 uM after 48 hrs by CellTiter-Glo assay; type: cell-based; settings: hepg2, 48 h
Outline: (§2)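 HEK293T and HepG2 cells grown in high-glucose DMEM with non-essential amino acids, 10 mM HEPES, penicillin/streptomycin and 10% heat-inactivated FBS. Cells were harvested with trypsin and plated; compound was pin-transferred 3 h later. Incubation was 48 h, then CellTiter-Glo luminescence was read. Controls were DMSO (negative) and a cytotoxic aminoketone (positive). Quadruplicates, three independent runs, normalized to controls, nonlinear regression.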

Mus musculus = assay: Neurotoxicity in Swiss Webster mouse assessed as induction of motor impairment at 40 mg/kg administered via oral gavage measured after 10 to 60 mins by rotarod method; type: toxicity, organism-based; settings: in vivo
Outline: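 Female mice were given a single oral gavage dose of 40 mg/kg, either in 50% PBS/40% propylene glycol/10% DMSO or, for poorly soluble compounds, in 2% polyethylene glycol plus 2.5% hydroxymethyl cellulose. Rotarod performance was tested 10, 30 and 60 min after dosing, with diazepam 5 mg/kg as positive control.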

HEK-293T = assay: Cytotoxicity against HEK293T cells assessed as reduction in cell viability up to 400 uM after 48 hrs by CellTiter-Glo assay; type: cell-based; settings: human; outline: as §2
Liver [4] = assay: Half life in human liver microsomes at 10 uM by LC-MS/MS analysis; type: ADME, microsome
Outline: (§3)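 Compound at 10 μM final was preincubated 5 min at 37 °C with NADPH regenerating system in phosphate buffer, pH 7.4. Human or mouse liver microsomes (0.5 mg/mL protein) were added to start the reaction. Samples were taken at 0 (no microsomes) and 10–60 min and measured by LC-MS/MS against an internal standard. Half-life = 0.693/k, with k the slope of ln peak-area ratio versus time. Three experiments, each in duplicate.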

Liver [5] = assay: Half life in mouse liver microsomes at 10 uM by LC-MS/MS analysis; type: ADME, microsome; outline: as §3
[6] = target: 5-hydroxytryptamine receptor 7 (Homo sapiens) (UniProt P34969); assay: Displacement of [3H]-LSD from human recombinant 5HT7 receptor expressed in HEK293 cells at 10 uM after 60 to 90 mins by scintillation counting; type: cell-based; settings: tested as the 2H-labelled form
Sequence of 5-hydroxytryptamine receptor 7 (Homo sapiens) (P34969 whole entry): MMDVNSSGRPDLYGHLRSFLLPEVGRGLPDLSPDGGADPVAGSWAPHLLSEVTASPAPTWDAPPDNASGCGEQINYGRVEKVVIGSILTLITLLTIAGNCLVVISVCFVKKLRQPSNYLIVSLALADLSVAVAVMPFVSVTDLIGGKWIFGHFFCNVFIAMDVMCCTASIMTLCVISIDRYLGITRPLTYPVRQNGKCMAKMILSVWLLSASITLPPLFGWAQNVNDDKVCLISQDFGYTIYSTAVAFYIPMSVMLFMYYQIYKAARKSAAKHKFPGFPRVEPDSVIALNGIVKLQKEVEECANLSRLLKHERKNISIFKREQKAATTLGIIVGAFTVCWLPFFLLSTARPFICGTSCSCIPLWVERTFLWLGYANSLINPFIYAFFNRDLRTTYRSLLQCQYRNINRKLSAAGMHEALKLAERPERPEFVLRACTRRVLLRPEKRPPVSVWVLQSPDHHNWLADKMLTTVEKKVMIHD

[7] = target: T1, 5-hydroxytryptamine receptor 2C (Homo sapiens) (UniProt P28335); assay: Displacement of [3H]-mesulergine from human recombinant 5HT2C receptor expressed in HEK293T cells at 10 uM after 60 to 90 mins by scintillation counting; type: cell-based; settings: HEK-293T, tested as the 2H-labelled form
T1 sequence (whole entry): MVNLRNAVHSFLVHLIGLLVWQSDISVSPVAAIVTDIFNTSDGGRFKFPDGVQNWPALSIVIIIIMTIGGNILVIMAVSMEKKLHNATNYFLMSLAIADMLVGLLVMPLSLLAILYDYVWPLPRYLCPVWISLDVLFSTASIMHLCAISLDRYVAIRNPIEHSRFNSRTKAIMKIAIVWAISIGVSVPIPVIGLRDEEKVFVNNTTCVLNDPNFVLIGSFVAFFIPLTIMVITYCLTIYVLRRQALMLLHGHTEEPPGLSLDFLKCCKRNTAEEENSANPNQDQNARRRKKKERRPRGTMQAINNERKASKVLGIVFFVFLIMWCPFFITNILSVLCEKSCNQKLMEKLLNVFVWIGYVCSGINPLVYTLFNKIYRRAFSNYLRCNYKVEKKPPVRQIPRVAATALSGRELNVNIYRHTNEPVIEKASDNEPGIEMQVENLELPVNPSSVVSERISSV

Rattus norvegicus = organism: Rattus norvegicus; assay: Displacement of [3H]-flunitrazepam from rat brain GABA-A receptor benzodiazepine site […] at 10 uM after 60 to 90 mins by scintillation counting
[8] = target: 5-hydroxytryptamine receptor 2B (Homo sapiens) (UniProt P41595); assay: Displacement of [3H]-LSD from human recombinant 5HT2B receptor expressed in HEK293 cells at 10 uM after 60 to 90 mins by scintillation counting; type: cell-based; settings: tested as the 2H-labelled form
Sequence of 5-hydroxytryptamine receptor 2B (Homo sapiens) (P41595 whole entry): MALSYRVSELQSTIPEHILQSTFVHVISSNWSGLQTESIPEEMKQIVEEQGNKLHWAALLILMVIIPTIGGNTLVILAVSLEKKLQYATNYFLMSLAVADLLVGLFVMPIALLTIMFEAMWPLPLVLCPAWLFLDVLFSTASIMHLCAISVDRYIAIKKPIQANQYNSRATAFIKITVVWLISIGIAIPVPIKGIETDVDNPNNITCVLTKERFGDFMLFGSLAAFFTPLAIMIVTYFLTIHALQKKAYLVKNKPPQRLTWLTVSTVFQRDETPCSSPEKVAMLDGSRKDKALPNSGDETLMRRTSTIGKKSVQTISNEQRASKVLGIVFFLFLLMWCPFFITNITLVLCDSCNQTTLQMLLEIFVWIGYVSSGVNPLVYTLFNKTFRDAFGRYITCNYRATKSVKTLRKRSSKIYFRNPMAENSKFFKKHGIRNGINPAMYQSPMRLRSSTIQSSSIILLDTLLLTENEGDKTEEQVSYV

[9] = target: Mu-type opioid receptor (Homo sapiens) (UniProt P35372); assay: Displacement of [3H]-DAMGO from human recombinant MOR expressed in HEK293 cells at 10 uM after 60 to 90 mins by scintillation counting; type: cell-based; settings: tested as the 2H-labelled form
Sequence of Mu-type opioid receptor (Homo sapiens) (P35372 whole entry): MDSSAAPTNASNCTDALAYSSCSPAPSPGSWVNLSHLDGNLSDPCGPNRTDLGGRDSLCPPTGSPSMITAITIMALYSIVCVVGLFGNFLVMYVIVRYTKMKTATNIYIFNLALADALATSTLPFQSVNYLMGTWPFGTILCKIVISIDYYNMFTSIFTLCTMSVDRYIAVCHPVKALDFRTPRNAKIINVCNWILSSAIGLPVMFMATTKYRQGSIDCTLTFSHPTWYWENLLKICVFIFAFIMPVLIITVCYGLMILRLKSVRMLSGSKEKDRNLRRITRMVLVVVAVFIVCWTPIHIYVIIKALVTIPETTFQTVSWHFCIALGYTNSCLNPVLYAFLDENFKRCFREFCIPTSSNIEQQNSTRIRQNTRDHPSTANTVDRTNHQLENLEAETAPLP

[10] = Aqueous solubility of the compound in DI water at pH 7 after 2 hrs by LC-MS analysis; type: physicochemical; settings: buffer, pH 7, 2 h
Outline: (§4)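 10 mg compound dissolved in 2 mL DMAC; 10 μL of this added to 2 mL DI water (pH 7, sonicated) or 2 mL 0.01 M aq HCl (pH 2), held 2 h at 37 °C. Filtered through 0.45 micron filter, then quantified by LC-MS in SIM mode against calibration curves of standards in DMAC (n = 5); n=3.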

[11] = Solubility of the compound in 0.01M HCl at pH 2 after 2 hrs by LC-MS analysis; type: physicochemical; settings: buffer, pH 2, 2 h; outline: as §4
[12] = target: GABA-A receptor; alpha-6/beta-3/gamma-2 (Homo sapiens) (UniProt P18507+P28472+Q16445); assay: Positive allosteric modulation of GABA-A receptor alpha6beta3gamma2 (unknown origin) expressed in Xenopus laevis oocytes assessed as potentiation of EC3 GABA induced currents up to 10 uM at -60 mV holding potential by electrophysiological method; type: cell-based
Outline: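 Stage 5–6 defolliculated Xenopus oocytes were injected with 2.5 ng total mRNA per oocyte: α1, α2, α3 or α5 with β3 and γ2 at 1:1:5, and α4 or α6 with β3 and γ2 at 3:1:5. Oocytes were kept ≥36 h at 18 °C in NDE medium before recording. Compounds were co-applied with GABA titrated to EC3-5 for each oocyte. Curves were fitted with the Hill equation; mean ± SEM from ≥3 oocytes across two batches.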

| SMILES | inhibition (INH) [1] | remaining at 1 h, 10 µM [2] | remaining at 1 h, 10 µM [3] | Activity (Mus musculus) | t1/2 (Liver [4]) | t1/2 (Liver [5]) | further results |
| --- | --- | --- | --- | --- | --- | --- | --- |
| [2H]C([2H])([2H])Oc1ccc2[nH]cc3c(=O)n(-c4ccccc4OC([2H])([2H])[2H])nc-3c2c1 | Not Active | – | – | – | – | – | – |
| [2H]C([2H])([2H])Oc1ccc(-n2nc3c4cc(OC([2H])([2H])[2H])ccc4[nH]cc-3c2=O)cc1 | Not Active | – | – | – | – | – | – |
| [2H]C([2H])([2H])Oc1ccc(-n2nc3c4cc(Cl)ccc4[nH]cc-3c2=O)cc1 | Not Active | 85.5% | 92.2% | Non-Toxic | – | – | Activity (HepG2): Non-Toxic; Activity (HEK-293T): Non-Toxic |
| [2H]C([2H])([2H])Oc1ccccc1-n1nc2c3ccc(OC)cc3[nH]cc-2c1=O | Not Active | 93% | 79.9% | – | 3.5 h | 10.9 h | – |
| COc1ccccc1-n1nc2c3ccc(Br)cc3[nH]cc-2c1=O | – | – | – | – | – | – | inhibition [6]: Active; inhibition [7]: Active; inhibition (Rattus norvegicus; tested as the 2H-labelled form): Active; inhibition [8]: Active; inhibition [9]: Active |
| [2H]C([2H])([2H])Oc1cccc(-n2nc3c4cc(OC([2H])([2H])[2H])ccc4[nH]cc-3c2=O)c1 | Not Active | – | – | – | – | – | – |
| [2H]C([2H])([2H])Oc1ccc(-n2nc3c4cc(Cl)ccc4[nH]cc-3c2=O)cn1 | Not Active | 85.1% | 93% | Non-Toxic | – | – | – |
| [2H]C([2H])([2H])Oc1ccccc1-n1nc2c3ccc(Br)cc3[nH]cc-2c1=O | Not Active | 61.3% | 92.8% | – | 14.2 h | 1.5 h | – |
| [2H]C([2H])([2H])Oc1cccc(-n2nc3c4ccc(Br)cc4[nH]cc-3c2=O)c1 | Not Active | 79.5% | 63.5% | – | 1.8 h | 3.6 h | – |
| COc1cccc(-n2nc3c4ccc(Br)cc4[nH]cc-3c2=O)c1 | – | – | – | – | – | – | inhibition [6]: Active; inhibition [7]: Active; inhibition (Rattus norvegicus; tested as the 2H-labelled form): Active; inhibition [8]: Active; inhibition [9]: Active |
| [2H]C([2H])([2H])Oc1cccc(-n2nc3c4ccc(OC)cc4[nH]cc-3c2=O)c1 | Not Active | 91.6% | 81.3% | – | 3.9 h | 14.5 h | – |
| [2H]C([2H])([2H])Oc1ccc(-n2nc3c4ccc(Br)cc4[nH]cc-3c2=O)cn1 | Not Active | 98.4% | 97.8% | Non-Toxic | – | – | – |
| [2H]C([2H])([2H])Oc1ccc2c3nn(-c4ccccc4OC([2H])([2H])[2H])c(=O)c-3c[nH]c2c1 | Not Active | 92% | 90.5% | – | 9.9 h | 13.9 h | Activity (HepG2): Non-Toxic; Activity (HEK-293T): Non-Toxic |
| COc1ccc2c3nn(-c4ccccc4OC)c(=O)c-3c[nH]c2c1 | – | – | – | – | – | – | inhibition (Rattus norvegicus; tested as the 2H-labelled form): inactive |
| COc1ccc(-n2nc3c4cc(Cl)ccc4[nH]cc-3c2=O)cn1 | Not Active | 85.6% | 91.6% | Non-Toxic | – | – | inhibition (Rattus norvegicus): Active; inhibition (Rattus norvegicus; tested as the 2H-labelled form): Active; Activity (HepG2): Non-Toxic; solubility [10]: 0.8 µM (≈ 0.261 µg/mL); solubility [11]: 0.9 µM (≈ 0.294 µg/mL); Activity ([12]; tested as the 2H-labelled form): inactive; Activity (HEK-293T): Non-Toxic |
| [2H]C([2H])([2H])Oc1ccc2c3nn(-c4ccc(OC([2H])([2H])[2H])nc4)c(=O)c-3c[nH]c2c1 | – | 92.5% | 90% | Non-Toxic | 9.8 h | 14.5 h | – |
| COc1ccc(-n2nc3c4ccc(Br)cc4[nH]cc-3c2=O)cn1 | Not Active | 93.1% | 93.4% | Non-Toxic | – | – | Activity (HepG2): Non-Toxic; solubility [10]: 7.3 µM (≈ 2.71 µg/mL); solubility [11]: 7.2 µM (≈ 2.67 µg/mL); Activity ([12]; tested as the 2H-labelled form): Active; Activity (HEK-293T): Non-Toxic |
| [2H]C([2H])([2H])Oc1cccc(-n2nc3c4ccc(OC([2H])([2H])[2H])cc4[nH]cc-3c2=O)c1 | Not Active | 90.5% | 89.5% | – | 7.7 h | 9.9 h | Activity (HepG2): Non-Toxic; Activity (HEK-293T): Non-Toxic |
| COc1ccccc1-n1nc2c3cc(Cl)ccc3[nH]cc-2c1=O | – | – | – | – | – | – | inhibition (Rattus norvegicus; tested as the 2H-labelled form): Active; Activity ([12]; tested as the 2H-labelled form): inactive |
| COc1ccc(-n2nc3c4cnc(OC)cc4[nH]cc-3c2=O)cc1 | Not Active | 93% | 91% | – | 10.6 h | 12 h | solubility [10]: 103.7 µM (≈ 33.4 µg/mL); solubility [11]: 135.9 µM (≈ 43.8 µg/mL); Activity [12]: Active |
